Measured values reported in ChEMBL document CHEMBL4428090, “Modeling, Synthesis, and Biological Evaluation of Potential Retinoid X Receptor (RXR)-Selective Agonists: Analogues of 4-[1-(3,5,5,8,8-Pentamethyl-5,6,7,8-tetrahydro-2-naphthyl)ethynyl]benzoic Acid (Bexarotene) and 6-(Ethyl(5,5,8,8-tetrahydronaphthalen-2-yl)amino)nicotinic Acid (NEt-TMN)” (J Med Chem, 2016).
Calls of active or inactive are those of the source. No cut-off for these calls is given here.

Key:
[1] = biological target: T1, Retinoic acid receptor RXR-alpha/oxysterols receptor LXR-alpha (Homo sapiens, UniProt P19793+Q13133); assay: Agonist activity at human RXRalpha/LXRalpha expressed in human HCT116 cells assessed as reduction in SREBP-mediated transcription activity at 100 nM incubated for 24 hrs by luciferase reporter gene assay relative to bexarotene; assay type: cell-based; set-up: scale not given: the % may be the effect or the level left; conditions: 0.1 µM
T1 sequence (P19793 whole entry): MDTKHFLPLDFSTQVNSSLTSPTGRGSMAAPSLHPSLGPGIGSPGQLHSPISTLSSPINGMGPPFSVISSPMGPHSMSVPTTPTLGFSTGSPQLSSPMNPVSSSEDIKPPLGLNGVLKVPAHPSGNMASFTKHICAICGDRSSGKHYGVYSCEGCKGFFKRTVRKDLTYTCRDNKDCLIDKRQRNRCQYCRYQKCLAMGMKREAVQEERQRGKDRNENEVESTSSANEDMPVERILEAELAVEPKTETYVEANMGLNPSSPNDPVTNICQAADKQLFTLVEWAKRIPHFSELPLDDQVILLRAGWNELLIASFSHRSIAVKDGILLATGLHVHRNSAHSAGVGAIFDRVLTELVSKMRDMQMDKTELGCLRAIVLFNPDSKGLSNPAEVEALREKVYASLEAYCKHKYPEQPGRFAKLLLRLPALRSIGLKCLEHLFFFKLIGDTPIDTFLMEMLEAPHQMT
T1 sequence (Q13133 whole entry): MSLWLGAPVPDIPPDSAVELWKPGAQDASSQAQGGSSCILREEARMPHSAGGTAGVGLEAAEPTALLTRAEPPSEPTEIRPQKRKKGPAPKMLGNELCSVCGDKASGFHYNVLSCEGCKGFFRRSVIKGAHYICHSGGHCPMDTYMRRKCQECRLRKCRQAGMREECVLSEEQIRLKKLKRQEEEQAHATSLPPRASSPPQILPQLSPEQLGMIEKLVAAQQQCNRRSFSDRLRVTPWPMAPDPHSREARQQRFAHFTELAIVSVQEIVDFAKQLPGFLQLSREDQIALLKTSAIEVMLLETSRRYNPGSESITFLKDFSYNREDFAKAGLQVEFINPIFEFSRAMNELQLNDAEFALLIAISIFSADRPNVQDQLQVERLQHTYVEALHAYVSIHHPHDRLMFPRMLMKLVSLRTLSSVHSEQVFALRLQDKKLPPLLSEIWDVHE
Method in brief: (§1)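 HCT116 cells co-transfected for 24 h with 100 ng pBP1c(6500)-Luc (about 6500 bp murine SREBP-1c promoter), 10 ng human LXRα and 20 ng renilla. Treated 24 h with compound at 100 nM, alone or with 100 nM TO901317. Luciferase output. Three independent assays in triplicate; bexarotene = 100%.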

[2] = Mutagenicity in Saccharomyces cerevisiae D7 assessed as induction of mutagenesis by measuring forward and reverse mutations up to 0.1 mg/mL; assay type: toxicity
[3] = biological target: T2, Retinoic acid receptor RXR-alpha (Homo sapiens) (UniProt P19793); assay: Agonist activity at human RXRalpha expressed in human HCT116 cells assessed as increase in RXRE-mediated transcription at 100 nM incubated for 24 hrs by RXRE luciferase reporter gene assay relative to bexarotene; assay type: cell-based
T2 sequence (whole entry): T1 sequence (P19793 whole entry)
Method in brief: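 HCT-116 cells (80,000/well) co-transfected for 24 h with 250 ng RXRE-luciferase reporter (DR1 element from the rat cellular retinol binding protein II gene), 25 ng pSG5-human RXRα and 20 ng renilla. Dosed 24 h at 25, 100 or 1000 nM final; ethanol or DMSO vehicle 0.1%. Dual-luciferase read-out. Three independent assays in triplicate; bexarotene = 100%.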

[4] = biological target: T1, Retinoic acid receptor RXR-alpha/oxysterols receptor LXR-alpha; assay: Agonist activity at human RXRalpha/LXRalpha expressed in human HCT116 cells assessed as reduction in SREBP-mediated transcription activity at 100 nM incubated for 24 hrs by luciferase reporter gene assay in presence of 100 nM LXR agonist TO901317 relative to bexarotene; assay type: cell-based; set-up: scale not given: the % may be the effect or the level left; conditions: 0.1 µM; method in brief: as §1
HuT78 = assay: Inhibition of HDAC1 gene expression in human HUT78 cells at 100 nM incubated for 48 hrs by quantitative real-time PCR method; assay type: functional
Method in brief: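 Hut78 cells resuspended in RPMI with 1% FBS, plated 750,000/well and dosed at 100 nM for 48 h. Total RNA extracted, 0.5 µg DNase-treated RNA reverse-transcribed, then qPCR for HDAC1. Quantified by ΔΔCt, normalized to GAPDH and relative to vehicle-treated cells (2^-ΔΔCt).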

[5] = biological target: T2, Retinoic acid receptor RXR-alpha (Homo sapiens); assay: Agonist activity at human RXRalpha expressed in human HCT116 cells assessed as increase in RXRE-mediated transcription incubated for 24 hrs by RXRE luciferase reporter gene assay; assay type: cell-based

| Activity [1] | Activity [3] | Activity [4] | Activity [5] | SMILES | Activity [2] | inhibition (HuT78) | inhibition at 0.1 µM (HuT78; HuT78, 48 h) |
| --- | --- | --- | --- | --- | --- | --- | --- |
| Active | 68 to 89% | 13 to 17% |  | CCN(c1ccc2c(c1)C(C)(C)CCC2(C)C)c1ccc(C(=O)O)cn1 | Non-Toxic | inactive |  |
| 54 to 79% | 16 to 32% |  |  | CCN(c1ccc(C(=O)O)c(F)c1)c1cc2c(cc1C)C(C)(C)CCC2(C)C | Non-Toxic |  |  |
| 54 to 79% |  | 33% | inactive | CCN(c1ccc2c(c1)C(C)(C)CCC2(C)C)c1cnc(C(=O)O)cn1 | Non-Toxic |  |  |
| Active | 68 to 89% | 13 to 17% |  | CCN(c1ncc(C(=O)O)cn1)c1cc2c(cc1C)C(C)(C)CCC2(C)C | Non-Toxic |  | 28% |
| 54 to 79% | 16 to 32% |  |  | CCN(c1ccc(C(=O)O)cc1)c1cc2c(cc1C)C(C)(C)CCC2(C)C | Non-Toxic |  |  |
